In the library only some 27% were active in any assay of this set; here they are far more common.
CYP2C9 activ: CYP2C9 (human) activation; activation factor at 5 µM; 1.4% of 96,000 active; AID 1024; recombinant CYP2C9, luciferin-H conversion, luminescence; hits give high values; factor 1 = untreated enzyme, 0 = blocked; P11712;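 active = activation factor of 2 or more for CYP2C9 at a 5 µM dose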
Cav32 inh: blocks human Cav3.2 T-type calcium channel; Cav3.2-expressing cells, Fluo-4 calcium fluorescence FDSS; hits give low values; B-score at 10 µM; 4% of 100,000 active; AID 449739;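 active = single-dose well whose peak fluorescence ratio is a statistical outlier from its plate by either plate-standardised score or position-corrected B-score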
Target sequence (O95180 whole entry, looked up): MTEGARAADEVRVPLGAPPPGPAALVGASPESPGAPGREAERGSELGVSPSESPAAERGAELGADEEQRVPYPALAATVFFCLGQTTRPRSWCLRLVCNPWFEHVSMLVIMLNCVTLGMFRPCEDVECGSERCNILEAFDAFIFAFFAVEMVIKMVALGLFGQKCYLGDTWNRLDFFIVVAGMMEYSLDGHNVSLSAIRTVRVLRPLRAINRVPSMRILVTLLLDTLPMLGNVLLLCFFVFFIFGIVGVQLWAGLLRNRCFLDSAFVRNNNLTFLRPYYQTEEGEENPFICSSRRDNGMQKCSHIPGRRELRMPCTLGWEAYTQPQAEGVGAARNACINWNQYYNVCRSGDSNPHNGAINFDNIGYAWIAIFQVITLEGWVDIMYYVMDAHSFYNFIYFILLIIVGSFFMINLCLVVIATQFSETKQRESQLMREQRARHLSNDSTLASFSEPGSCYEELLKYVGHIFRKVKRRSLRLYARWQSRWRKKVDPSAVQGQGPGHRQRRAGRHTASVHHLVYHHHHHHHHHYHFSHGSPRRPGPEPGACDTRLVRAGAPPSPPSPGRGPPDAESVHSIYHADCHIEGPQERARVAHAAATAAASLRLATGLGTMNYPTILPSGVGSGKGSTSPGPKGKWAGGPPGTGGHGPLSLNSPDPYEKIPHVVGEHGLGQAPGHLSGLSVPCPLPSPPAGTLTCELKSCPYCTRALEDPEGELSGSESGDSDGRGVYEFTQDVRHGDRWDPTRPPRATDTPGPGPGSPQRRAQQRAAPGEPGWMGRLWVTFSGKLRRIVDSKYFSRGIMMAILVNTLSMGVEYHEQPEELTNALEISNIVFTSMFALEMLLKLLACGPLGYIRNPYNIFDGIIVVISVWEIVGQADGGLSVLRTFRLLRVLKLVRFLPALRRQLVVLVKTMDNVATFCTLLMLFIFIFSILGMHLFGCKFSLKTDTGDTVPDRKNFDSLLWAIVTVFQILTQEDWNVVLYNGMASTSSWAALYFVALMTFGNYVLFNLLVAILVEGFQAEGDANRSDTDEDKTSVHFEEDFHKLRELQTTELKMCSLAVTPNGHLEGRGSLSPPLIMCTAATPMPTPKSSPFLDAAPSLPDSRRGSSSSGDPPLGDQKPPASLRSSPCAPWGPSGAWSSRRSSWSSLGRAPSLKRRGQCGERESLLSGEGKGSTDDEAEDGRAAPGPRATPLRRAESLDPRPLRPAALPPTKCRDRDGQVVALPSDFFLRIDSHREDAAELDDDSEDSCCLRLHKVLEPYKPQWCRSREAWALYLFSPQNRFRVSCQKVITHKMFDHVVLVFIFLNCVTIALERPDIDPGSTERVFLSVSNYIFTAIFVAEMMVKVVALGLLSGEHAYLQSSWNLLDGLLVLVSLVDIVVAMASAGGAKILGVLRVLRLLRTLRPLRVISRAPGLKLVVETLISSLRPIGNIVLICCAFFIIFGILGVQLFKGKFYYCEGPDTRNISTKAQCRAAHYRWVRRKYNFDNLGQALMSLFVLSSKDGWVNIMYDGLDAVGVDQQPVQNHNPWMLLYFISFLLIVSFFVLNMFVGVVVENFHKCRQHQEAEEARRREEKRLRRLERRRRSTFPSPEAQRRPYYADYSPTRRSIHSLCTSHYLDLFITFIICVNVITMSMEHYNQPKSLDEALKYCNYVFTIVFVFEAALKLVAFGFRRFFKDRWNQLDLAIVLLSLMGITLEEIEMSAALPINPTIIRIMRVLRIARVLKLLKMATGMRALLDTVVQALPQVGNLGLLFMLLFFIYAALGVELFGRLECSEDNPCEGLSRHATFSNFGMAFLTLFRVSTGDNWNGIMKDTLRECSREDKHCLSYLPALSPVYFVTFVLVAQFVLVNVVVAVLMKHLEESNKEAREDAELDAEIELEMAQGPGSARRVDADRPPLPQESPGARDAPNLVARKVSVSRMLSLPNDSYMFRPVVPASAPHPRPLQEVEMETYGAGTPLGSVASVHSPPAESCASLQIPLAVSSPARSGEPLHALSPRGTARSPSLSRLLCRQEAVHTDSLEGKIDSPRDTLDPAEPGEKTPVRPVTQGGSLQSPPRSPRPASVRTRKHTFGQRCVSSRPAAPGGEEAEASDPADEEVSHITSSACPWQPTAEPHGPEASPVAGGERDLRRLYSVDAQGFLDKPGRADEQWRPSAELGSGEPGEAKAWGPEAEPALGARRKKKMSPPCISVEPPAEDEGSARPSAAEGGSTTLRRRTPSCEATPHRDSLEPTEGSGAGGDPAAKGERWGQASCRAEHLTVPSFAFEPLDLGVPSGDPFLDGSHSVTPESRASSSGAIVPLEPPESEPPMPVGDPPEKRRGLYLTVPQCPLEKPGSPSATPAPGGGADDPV
Rev-RRE block: HIV Rev-RRE protein-RNA interaction inhibition. P05866. Rev peptide-RRE RNA binding, FRET. inhibition, % at 8 µM. 0.79% of 97,000 active. AID 704;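 active = inhibition above the screen-wide mean plus 3 SD, cut at about 35% in these data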
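Probe or stimulus: fluorescein-Rev peptide as binding partner; assay system: Cy5-tagged RRE RNA duplex with fluorescein-tagged Rev peptide; timing: 5 min compound–RNA preincubation, then 15 min with peptide, 25 °C; medium: HEPES pH 7.5 buffer with KCl, MgCl2, NaCl and EDTA; signal: fluorescein-to-Cy5 FRET, 480 nm excitation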
CYP2C19 activ: increases human CYP2C19 enzyme activity; P33261; recombinant CYP2C19, luciferin-H EGE luminescence; hits give high values; 0 = fully inhibited enzyme, 1 = untreated enzyme; activation factor at 5 µM; 96,000 tested, under 10 active; AID 1025;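 active = activation factor of at least 2 at 5 µM in the primary screen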
CYP2C9 inh: inhibitors of human CYP2C9; CYP2C9 Supersomes, luciferin-H conversion, luminescence; inhibition, % at 5 µM; 20% of 96,000 active; AID 777;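 active = blocking of liver enzyme CYP2C9 beyond about 50% at 5 µM, limit read from the data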
CYP2C19 inhib: blocks human cytochrome P450 2C19; CYP2C19 Supersomes, luciferin-H EGE luminescence, 30 min; P33261; inhibition, % at 5 µM; AID 778; 21% of 96,000 active;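 active = CYP2C19 inhibition above a set limit at 5 µM in the primary screen, cut at about 50% in these data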
Large screens that a line does not name were inactive; [ ] = remark or other dose.

O=c1c(O)c(-c2cccs2)oc2ccc(Cl)cc12	Cav32 inh -4.8, Rev-RRE block 102[fluorescence artefact?]
O=C(CCSc1ccccc1)Nc1nccs1	CYP2C19 inhib 62.5
COCCN1C(=O)N[C@@H](c2ccco2)C(C(=O)OC)=C1C	none (no result: CYP2C9 activ, Rev-RRE block, CYP2C19 activ, CYP2C9 inh, CYP2C19 inhib)
CCCCc1ccc(/C=C2\C(=O)c3ccccc3C(O)=C2C(=O)OCC)cc1	CYP2C9 inh 90.2, CYP2C19 inhib 67.0
O=C(COC(=O)c1ccc2c(c1)OCO2)NCc1ccc(Cl)cc1	CYP2C9 activ 2
CCN(CC)C(=O)/C(=C\c1ccc(Br)cc1)NC(=O)c1ccccc1OC	CYP2C9 inh 73.3
COc1cccc(C(=O)N2CCN(C3CCC(c4ccccc4)CC3)CC2)c1 (configuration not stated)	CYP2C19 inhib 91
CC1(C)CC(=O)C=C(Nc2ccc(S(N)(=O)=O)cc2)C1	none
COc1ccc(OC)c(C(c2nnnn2CCc2ccccc2)N2CCC(C(N)=O)CC2)c1 (configuration not stated)	none
Cc1ccc(OCC(=O)Sc2ccc(C)cc2)cc1	CYP2C19 inhib 52
COc1ccc(/C=C/C(=O)c2ccc(NC(=O)c3cccs3)cc2)cc1OC	CYP2C9 inh 71.9
Cc1cc(C)cc(N2CCCn3c2nc2c3c(=O)n(CCN3CCOCC3)c(=O)n2C)c1	none
CCc1ccc(S(=O)(=O)NCCc2cn3ccsc3n2)s1	CYP2C19 inhib 68
Cc1cccc(CN2CCN(C(=O)c3ccccc3F)CC2)c1	CYP2C9 inh 68, CYP2C19 inhib 99
COc1ccc(C(=O)N2CCN(c3ccccn3)CC2)cc1	CYP2C19 inhib 67
O=C(CN1C(=O)c2ccccc2S1(=O)=O)Nc1ccc(S(=O)(=O)N2CCCCC2)cc1	CYP2C9 inh 62 (no result: Cav32 inh)
CCOC(=O)CC1(CC(=O)OCC)NC(=O)c2c(C)sc(C(=O)OCC)c2N1	CYP2C19 inhib 96
Cc1ccc(S(=O)(=O)NCc2cn3c(C)csc3n2)cc1	none
CCc1nnc(NC(=O)CN2CCN(c3nc(-c4ccccc4)cs3)CC2)s1	CYP2C9 inh 64.1
Nc1nonc1C(=Nc1ccccc1)NO	none
CC(=O)c1ccc(-n2nncc2C)cc1	none
O=C(NC1CC1)C1CCN(c2ccc(S(=O)(=O)N3CCOCC3)cc2Cl)CC1	CYP2C9 inh 78.1
O=C(CSCc1cnn(-c2ccccc2)c1-n1cccc1)NCc1cccs1	Cav32 inh -6.3, CYP2C9 inh 81, CYP2C19 inhib 53
O=C(Nc1ccc(Cl)cc1C(=O)NCCN1CCOCC1)c1ccco1	CYP2C9 inh 68
CC(=O)Nc1ccc2c(c1)ncn2C1CCCCC1	none (no result: CYP2C9 activ, CYP2C19 activ, CYP2C9 inh, CYP2C19 inhib)
O=C(CCCC(=O)N1CCN(c2ccccc2F)CC1)N1CCN(c2ccccc2F)CC1	none
CCS(=O)(=O)NCCCCc1ccccc1	CYP2C19 inhib 60
CCOC(=O)c1cc(OC(=O)c2cccnc2)n(-c2ccccc2)n1	none
CC(=O)c1c(C)n(-c2ccccc2)c2ccc(O)cc12	CYP2C19 inhib 82.5
COc1ccc(-c2nnc3n2N=C(c2ccccc2)CS3)cc1OC	CYP2C9 inh 75.6, CYP2C19 inhib 52.3 (no result: Cav32 inh, Rev-RRE block)
COc1ccc(C(=O)NCC(C)CN(C)C)cc1 (configuration not stated)	none
Fc1ccccc1/C=N/n1cnnc1	none (no result: Cav32 inh)
CC(C)Cn1c(-c2nn(C)cc2Cl)n[nH]c1=S	CYP2C19 inhib 57
O=C(CSc1ccc2c(c1)OCCO2)Nc1ccc2c(c1)OCO2	CYP2C9 inh 92.4, CYP2C19 inhib 99.6
Cn1c2c(c(=O)n(C)c1=O)C(c1cccc(Br)c1)C1C(=O)c3ccccc3C1=N2 (configuration not stated)	none (no result: CYP2C9 activ, Cav32 inh, CYP2C19 activ, CYP2C9 inh, CYP2C19 inhib)
Cc1ccc(OCC(=O)Nc2ccc(N(C)C)cc2)cc1	CYP2C19 inhib 87
O=C(CCSc1ccccc1)NC1CCCC1	CYP2C19 inhib 82.8 (no result: Rev-RRE block)
Cc1nn(-c2ccccc2)c2[nH]c(=O)c(CNc3ccc(N4CCOCC4)cc3)cc12	CYP2C9 inh 57
Cc1ccc(Cn2nnnc2CN2CCC(O)(c3ccc(F)cc3)CC2)cc1	none
COc1cc(OC)nc(NC(=O)NS(=O)(=O)c2ccc(OC(F)(F)F)cc2)n1	none
Cn1cnnc1-c1cccc(NS(=O)(=O)c2ccc(N3CCCC3=O)cc2)c1	none (no result: CYP2C9 activ, CYP2C19 activ, CYP2C9 inh, CYP2C19 inhib)
O=C(COc1ccc(Cl)cc1)NCc1nnc(SCC(=O)NC2CCCC2)o1	none
O=C(NCc1ccccn1)Nc1ccc(Cl)c(Cl)c1	none (no result: CYP2C9 activ, CYP2C19 activ, CYP2C9 inh, CYP2C19 inhib)
CC(C)c1ccc(OC(=O)NCCO)cc1	none
COc1cccc(Cn2cnc3c(NS(=O)(=O)c4cccc(Cl)c4Cl)c(C)c(C)cc32)c1	Cav32 inh -5.39, CYP2C9 inh 96.4, CYP2C19 inhib 84.3
CC(NC(=O)Cn1cc(C(=O)C2CC2)c2ccccc21)c1ccccc1 (configuration not stated)	CYP2C19 inhib 59.2
CCn1c(COc2ccc(=O)n(-c3ccccc3)n2)nnc1SCc1cccc(OC)c1	CYP2C9 inh 53
CC(C)c1ccc(CNc2cc(N3CCCC3)ccc2[N+](=O)[O-])cc1	CYP2C9 inh 53
COc1ccccc1C(c1nnnn1C(C)(C)C)N1CCCCCC1 (configuration not stated)	CYP2C9 inh 77, CYP2C19 inhib 52
Cc1ccc(C(=O)NCCCN2CCOCC2)cc1	none (no result: CYP2C9 activ, CYP2C19 activ, CYP2C9 inh, CYP2C19 inhib)
O=C(NCc1ccco1)C(NS(=O)(=O)c1cccc2nsnc12)c1ccccc1 (configuration not stated)	none
CC1(C)Cc2c(c(-c3ccccc3)nc(N3CCOCC3)c2C(N)=O)CO1	none
COC(=O)C1=C(C)Nc2nnnn2C1c1cccs1 (configuration not stated)	none
COc1ccc(S(=O)(=O)N(CC(=O)NCc2ccco2)c2ccccc2)cc1	CYP2C19 inhib 56
COc1ccc(CNC(=O)c2cccnc2Sc2ccc(Cl)cc2)cc1	none

High-throughput results as filed in PubChem.
